Measured values taken from ChEMBL document CHEMBL5724801, “EUbOPEN Chemogenomics Library - Multiplex” (2024).
Where “and” joins values, the source holds several entries; their conditions need not be identical. Equal values may be shown once.

Test system: U2OS
Experiment: Multiplex assay against U2OS
Format: toxicity, cell-based
Conditions: human
Method in brief: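 Tubulin, mitochondrial-mass and membrane-permeability phenotypes are per cents of healthy-nucleus cells. Cells were gated by CellPathfinder machine learning into Hoechst high-intensity objects or normal cells, normal cells into healthy, pyknosed or fragmented nuclei, and pyknosed cells into mitotic or apoptotic. Before that, live cells stained at seeding with Hoechst33342, BioTracker Green Microtubule Cytoskeleton Dye, MitoTracker Red and Annexin V Alexa Fluor 680 were imaged on a CQ1 microscope at 37°C and 5% CO2 after compound addition.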

[1] = 12 h, 1 µM, compound concentration 1 uM
[2] = 12 h, 10 µM, compound concentration 10 uM
[3] = 24 h, 1 µM, compound concentration 1 uM
[4] = 24 h, 10 µM, compound concentration 10 uM
[5] = 48 h, 1 µM, compound concentration 1 uM
[6] = 48 h, 10 µM, compound concentration 10 uM

## CC[C@H]1OC(=O)[C@H](C)[C@@H](O[C@H]2C[C@@](C)(OC)[C@@H](O)[C@H](C)O2)[C@H](C)[C@@H](O[C@@H]2O[C@H](C)C[C@H](N(C)C)[C@H]2O)[C@@]2(C)CC(C)=C(O2)[C@H](C)[C@@H](O)[C@]1(C)O
[1]
  Population Apoptotic (%): 50% and 84%
  Population Fragmented Nuclei (%): 19% and 23%
  Population Healthy Nuclei (%): 63% and 62%
  Population Hoechst High Intensity Objects (%): 3% and 1%
  Population Membrane Permeable-Phenotype (%): 33% and 21%
  Population Mitochondria Different-Phenotype (%): 23% and 14%
  Population Normal (%): 96% and 98%
  Population Pyknosed Nuclei (%): 17% and 14%
  Population Tubulin-Different-Phenotype (%): 25% and 14%
  Total Cell Count: 226 and 91
[2]
  Population Apoptotic (%): 65% and 73%
  Population Fragmented Nuclei (%): 34% and 21%
  Population Healthy Nuclei (%): 40% and 47%
  Population Hoechst High Intensity Objects (%): 7% and 4%
  Population Membrane Permeable-Phenotype (%): 82% and 72%
  Population Mitochondria Different-Phenotype (%): 63% and 81%
  Population Mitotic Cells (%): 34% and 26%
  Population Normal (%): 92% and 95%
  Population Pyknosed Nuclei (%): 25% and 31%
  Population Tubulin-Different-Phenotype (%): 89% and 96%
  Total Cell Count: 223 and 128
[3]
  Population Apoptotic (%): 65% and 72%
  Population Fragmented Nuclei (%): 20% and 19%
  Population Healthy Nuclei (%): 63% and 64%
  Population Hoechst High Intensity Objects (%): 4% and 5%
  Population Membrane Permeable-Phenotype (%): 20% and 14%
  Population Mitochondria Different-Phenotype (%): 15% and 14%
  Population Mitotic Cells (%): 35% and 27%
  Population Normal (%): 95% and 94%
  Population Pyknosed Nuclei (%): 16%
  Population Tubulin-Different-Phenotype (%): 17% and 10%
  Total Cell Count: 256 and 115
[4]
  Population Apoptotic (%): 67% and 82%
  Population Fragmented Nuclei (%): 33% and 24%
  Population Healthy Nuclei (%): 36% and 45%
  Population Hoechst High Intensity Objects (%): 5% and 4%
  Population Membrane Permeable-Phenotype (%): 56% and 75%
  Population Mitochondria Different-Phenotype (%): 65% and 86%
  Population Mitotic Cells (%): 32% and 17%
  Population Normal (%): 94% and 95%
  Population Pyknosed Nuclei (%): 29% and 30%
  Population Tubulin-Different-Phenotype (%): 76% and 88%
  Total Cell Count: 210 and 121
[5]
  Population Apoptotic (%): 67% and 78%
  Population Fragmented Nuclei (%): 19% and 32%
  Population Healthy Nuclei (%): 54% and 58%
  Population Hoechst High Intensity Objects (%): 9% and 2%
  Population Membrane Permeable-Phenotype (%): 13% and 12%
  Population Mitochondria Different-Phenotype (%): 8% and 12%
  Population Mitotic Cells (%): 32% and 21%
  Population Normal (%): 91% and 97%
  Population Pyknosed Nuclei (%): 26% and 9%
  Population Tubulin-Different-Phenotype (%): 11% and 7%
  Total Cell Count: 300 and 147
[6]
  Population Apoptotic (%): 85% and 83%
  Population Fragmented Nuclei (%): 37% and 20%
  Population Healthy Nuclei (%): 31% and 42%
  Population Hoechst High Intensity Objects (%): 7% and 9%
  Population Membrane Permeable-Phenotype (%): 58% and 62%
  Population Mitochondria Different-Phenotype (%): 55% and 81%
  Population Mitotic Cells (%): 14% and 16%
  Population Normal (%): 92% and 90%
  Population Pyknosed Nuclei (%): 31% and 36%
  Population Tubulin-Different-Phenotype (%): 63% and 88%
  Total Cell Count: 236 and 112

## CC(C)(O)C(=O)N1CCN(c2ccc(C(F)(F)F)c(C3=C(c4c[nH]c5ccccc45)C(=O)NC3=O)c2)CC1
[1]
  Population Apoptotic (%): 88% and 92%
  Population Fragmented Nuclei (%): 29% and 14%
  Population Healthy Nuclei (%): 63% and 75%
  Population Hoechst High Intensity Objects (%): 3% and 1%
  Population Membrane Permeable-Phenotype (%): 5% and 4%
  Population Mitochondria Different-Phenotype (%): 2% and 4%
  Population Mitotic Cells (%): 11% and 7%
  Population Normal (%): 96% and 98%
  Population Pyknosed Nuclei (%): 7% and 9%
  Population Tubulin-Different-Phenotype (%): 3%
  Total Cell Count: 238 and 134
[2]
  Population Apoptotic (%): 76% and 50%
  Population Healthy Nuclei (%): 46% and 77%
  Population Hoechst High Intensity Objects (%): 6% and 1%
  Population Membrane Permeable-Phenotype (%): 39% and 14%
  Population Mitochondria Different-Phenotype (%): 23% and 14%
  Population Mitotic Cells (%): 24% and 50%
  Population Normal (%): 93% and 98%
  Population Pyknosed Nuclei (%): 16%
  Population Tubulin-Different-Phenotype (%): 30% and 15%
  Total Cell Count: 166 and 148
[3]
  Population Apoptotic (%): 89% and 82%
  Population Fragmented Nuclei (%): 27% and 22%
  Population Healthy Nuclei (%): 61% and 67%
  Population Hoechst High Intensity Objects (%): 3% and 0%
  Population Membrane Permeable-Phenotype (%): 7% and 4%
  Population Mitochondria Different-Phenotype (%): 3% and 2%
  Population Mitotic Cells (%): 10% and 17%
  Population Normal (%): 96% and 100%
  Population Pyknosed Nuclei (%): 11% and 9%
  Population Tubulin-Different-Phenotype (%): 5% and 2%
  Total Cell Count: 263 and 172
[4]
  Population Apoptotic (%): 87% and 70%
  Population Fragmented Nuclei (%): 48% and 16%
  Population Healthy Nuclei (%): 27% and 53%
  Population Hoechst High Intensity Objects (%): 6% and 2%
  Population Membrane Permeable-Phenotype (%): 11% and 15%
  Population Mitochondria Different-Phenotype (%): 34% and 24%
  Population Mitotic Cells (%): 12% and 29%
  Population Normal (%): 93% and 97%
  Population Pyknosed Nuclei (%): 24% and 29%
  Population Tubulin-Different-Phenotype (%): 15% and 11%
  Total Cell Count: 172 and 152
[5]
  Population Apoptotic (%): 95% and 85%
  Population Fragmented Nuclei (%): 21% and 17%
  Population Healthy Nuclei (%): 65% and 73%
  Population Hoechst High Intensity Objects (%): 3% and 1%
  Population Membrane Permeable-Phenotype (%): 6% and 7%
  Population Mitochondria Different-Phenotype (%): 4% and 3%
  Population Mitotic Cells (%): 4% and 14%
  Population Normal (%): 96% and 98%
  Population Pyknosed Nuclei (%): 12% and 9%
  Population Tubulin-Different-Phenotype (%): 5% and 2%
  Total Cell Count: 377 and 233
[6]
  Population Apoptotic (%): 95% and 96%
  Population Fragmented Nuclei (%): 57% and 31%
  Population Healthy Nuclei (%): 11% and 27%
  Population Hoechst High Intensity Objects (%): 14% and 7%
  Population Membrane Permeable-Phenotype (%): 27% and 17%
  Population Mitochondria Different-Phenotype (%): 16% and 14%
  Population Mitotic Cells (%): 4% and 3%
  Population Normal (%): 85% and 92%
  Population Pyknosed Nuclei (%): 30% and 41%
  Population Tubulin-Different-Phenotype (%): 11% and 17%
  Total Cell Count: 177 and 163

## O=C1c2c(Br)c(Br)c(Br)c(Br)c2C(=O)N1c1ncc[nH]1
[1]
  Population Apoptotic (%): 34.38% and 22.22%
  Population Fragmented Nuclei (%): 2.78% and 4.62%
  Population Healthy Nuclei (%): 88.33% and 79.77%
  Population Hoechst High Intensity Objects (%): 0%
  Population Membrane Permeable-Phenotype (%): 2.52% and 6.52%
  Population Mitochondria Different-Phenotype (%): 0.94% and 6.52%
  Population Mitotic Cells (%): 65.62% and 77.78%
  Population Normal (%): 100%
  Population Pyknosed Nuclei (%): 8.89% and 15.61%
  Population Tubulin-Different-Phenotype (%): 1.26% and 0.72%
  Total Cell Count: 360 and 173
[2]
  Population Apoptotic (%): 30.95% and 44.44%
  Population Fragmented Nuclei (%): 1.83% and 1.43%
  Population Healthy Nuclei (%): 88.58% and 85.71%
  Population Hoechst High Intensity Objects (%): 0%
  Population Membrane Permeable-Phenotype (%): 0.77% and 1.67%
  Population Mitochondria Different-Phenotype (%): 0% and 5%
  Population Mitotic Cells (%): 69.05% and 55.56%
  Population Normal (%): 100%
  Population Pyknosed Nuclei (%): 9.59% and 12.86%
  Population Tubulin-Different-Phenotype (%): 0.77% and 0.83%
[3]
  Population Apoptotic (%): 47.37% and 28.12%
  Population Fragmented Nuclei (%): 1.69% and 4.85%
  Population Healthy Nuclei (%): 90.27% and 81.06%
  Population Hoechst High Intensity Objects (%): 0.21% and 0%
  Population Membrane Permeable-Phenotype (%): 1.17% and 4.35%
  Population Mitochondria Different-Phenotype (%): 0.47% and 3.8%
  Population Mitotic Cells (%): 52.63% and 71.88%
  Population Normal (%): 99.79% and 100%
  Population Pyknosed Nuclei (%): 8.03% and 14.1%
  Population Tubulin-Different-Phenotype (%): 1.41% and 1.63%
  Total Cell Count: 474 and 227
[4]
  Population Apoptotic (%): 43.1% and 37.93%
  Population Fragmented Nuclei (%): 1.95% and 1.6%
  Population Healthy Nuclei (%): 88.62% and 82.89%
  Population Hoechst High Intensity Objects (%): 0%
  Population Membrane Permeable-Phenotype (%): 0.73% and 3.87%
  Population Mitochondria Different-Phenotype (%): 0% and 3.87%
  Population Mitotic Cells (%): 56.9% and 62.07%
  Population Normal (%): 100%
  Population Pyknosed Nuclei (%): 9.43% and 15.51%
  Population Tubulin-Different-Phenotype (%): 0% and 0.65%
[5]
  Population Apoptotic (%): 46.91% and 35.59%
  Population Fragmented Nuclei (%): 2.45% and 2.79%
  Population Healthy Nuclei (%): 88.91% and 82.23%
  Population Hoechst High Intensity Objects (%): 0%
  Population Membrane Permeable-Phenotype (%): 1.56% and 1.23%
  Population Mitochondria Different-Phenotype (%): 0.24% and 3.09%
  Population Mitotic Cells (%): 53.09% and 64.41%
  Population Normal (%): 100%
  Population Pyknosed Nuclei (%): 8.64% and 14.97%
  Population Tubulin-Different-Phenotype (%): 0.84% and 0.31%
  Total Cell Count: 938 and 394
[6]
  Population Apoptotic (%): 50.54% and 55.88%
  Population Fragmented Nuclei (%): 4.81% and 1.63%
  Population Healthy Nuclei (%): 86.74% and 87.25%
  Population Hoechst High Intensity Objects (%): 0%
  Population Membrane Permeable-Phenotype (%): 0.31% and 3.37%
  Population Mitochondria Different-Phenotype (%): 0% and 1.12%
  Population Mitotic Cells (%): 49.46% and 44.12%
  Population Normal (%): 100%
  Population Pyknosed Nuclei (%): 8.45% and 11.11%
  Population Tubulin-Different-Phenotype (%): 0.31% and 1.87%
